In series [1] the test system is Raji. As to the kind of experiment: Tumor promoting activity in human Raji cells assessed as induction of EBV-early antigen activation after 48 hrs by FITC staining based indirect immunofluorescence assay. Type of series: cell-based. The method in brief:
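Raji cells (5 × 10⁵/mL) were grown in RPMI 1640 with 10% FBS at 37 °C and 5% CO₂, with 4 mM sodium n-butyrate as synergist. Compounds were tested at 10, 100 or 1000 nM final, with DMSO at 0.4% final, for 48 h. Cell smears were stained by indirect immunofluorescence using NPC patient serum and FITC anti-human IgG. At least 500 cells were counted and the percentage of EA-positive cells recorded.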

Series [2] is described as follows: n-Octanol-water partition coefficient, log P of the compound by HPLC analysis. Type of series: physicochemical.
Another series deals with SNB-78. Description: Growth inhibition of human SNB-78 cells after 48 hrs by sulforhodamine B assay. The following applies: SNB-78, 48 h. Format: functional. The method in brief: (§1)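 Cell line from a 39-line human cancer panel, grown in RPMI 1640 with 5% FBS and attached overnight. Exposed 48 h to drug at 10⁻⁸ to 10⁻⁴ M (tenfold steps). Sulforhodamine B read at 525 nm against control and time-0 wells. % growth = 100[(T − T₀)/(C − T₀)] from duplicate points; GI₅₀ is the level giving 50.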
(In general: The SRB assay estimates cell density from bound dye.)

The test system of another series is HCC 2998. As to the kind of experiment: Growth inhibition of human HCC2998 cells after 48 hrs by sulforhodamine B assay. Type of series: functional. The following applies: HCC 2998, 48 h. An outline of the steps: as §1
Series [3] can be described thus: Growth inhibition of human HBC4 cells after 48 hrs by sulforhodamine B assay. Format: functional. The following applies: HBC4, 48 h. An outline of the steps: as §1
In series [4] the target is T1, Protein kinase C epsilon type (Homo sapiens, UniProt Q02156).
T1 sequence (Q02156 whole entry): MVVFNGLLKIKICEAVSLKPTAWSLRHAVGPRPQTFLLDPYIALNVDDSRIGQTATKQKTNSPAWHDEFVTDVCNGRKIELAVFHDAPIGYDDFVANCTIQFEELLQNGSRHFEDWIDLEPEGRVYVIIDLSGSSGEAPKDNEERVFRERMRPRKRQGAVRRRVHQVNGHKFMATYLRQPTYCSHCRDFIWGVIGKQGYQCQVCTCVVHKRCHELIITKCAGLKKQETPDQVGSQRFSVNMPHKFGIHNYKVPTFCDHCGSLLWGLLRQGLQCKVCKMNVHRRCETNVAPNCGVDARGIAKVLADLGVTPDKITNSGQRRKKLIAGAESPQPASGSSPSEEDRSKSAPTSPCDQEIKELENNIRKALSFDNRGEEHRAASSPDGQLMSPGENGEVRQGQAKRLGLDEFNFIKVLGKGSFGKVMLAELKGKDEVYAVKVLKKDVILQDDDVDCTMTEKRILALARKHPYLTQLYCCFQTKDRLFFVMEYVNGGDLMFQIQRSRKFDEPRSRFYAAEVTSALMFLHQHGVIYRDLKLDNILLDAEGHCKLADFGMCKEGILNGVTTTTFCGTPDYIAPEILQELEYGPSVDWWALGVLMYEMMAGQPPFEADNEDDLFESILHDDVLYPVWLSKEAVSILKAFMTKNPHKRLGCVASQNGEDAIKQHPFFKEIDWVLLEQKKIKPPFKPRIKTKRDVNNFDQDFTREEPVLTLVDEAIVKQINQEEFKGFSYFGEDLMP
As to the kind of experiment: Inhibition of [3H]PDBu binding to PKCepsilon C1B domain. The method in brief:
(§2)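 Displacement of [³H]PDBu (20 nM) from synthetic PKC C1 peptides (10−20 nM; about 3 nM properly folded) in 50 mM Tris-maleate, pH 7.4 at 4 °C. Buffer held 50 μg/mL phosphatidylserine and 3 mg/mL bovine γ-globulin, with inhibitor at various concentrations. IC₅₀ taken from 50% loss of specific binding by probit; Ki by the Sharkey–Blumberg method.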

Series [5] addresses Protein kinase C eta type (Homo sapiens, UniProt P24723). Description: Inhibition of [3H]PDBu binding to PKCeta C1B domain. The method in brief: as §2
The next series concerns A549. As to the kind of experiment: Growth inhibition of human A549 cells after 48 hrs by sulforhodamine B assay. Type of series: functional. The following applies: A549, 48 h. The method in brief: as §1
Series [6] concerns the target Protein kinase C alpha type (Homo sapiens, UniProt P17252). Description: Inhibition of [3H]PDBu binding to PKCalpha C1A domain. An outline of the steps:
as §2

The subject of a further series is LOX IMVI. Description: Growth inhibition of human LOXIMVI cells after 48 hrs by sulforhodamine B assay. Format: functional. An outline of the steps:
as §1

Series [7] deals with Raji. As to the kind of experiment: Tumor promoting activity in human Raji cells assessed as induction of EBV-early antigen activation at 1 uM after 48 hrs by FITC staining based indirect immunofluorescence assay. Type of series: cell-based. An outline of the steps: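 Raji B-lymphoblastoid cells (5 × 10⁵/mL) held 48 h at 37 °C, 5% CO₂, in RPMI 1640 with 10% FBS. Medium contained 4 mM sodium n-butyrate and compound at 10, 100 or 1000 nM final, with 0.4% DMSO final. Smears stained by indirect immunofluorescence using NPC patient serum and FITC anti-human IgG. At least 500 cells counted; result given as % EA-positive.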

The subject of the next series is NCI-H460. As to the kind of experiment: Growth inhibition of human NCI-H460 cells after 48 hrs by sulforhodamine B assay. As to conditions: NCI-H460, 48 h. Type of series: functional. The method in brief:
as §1

The target of series [8] is Protein kinase C beta type (Homo sapiens, UniProt P05771). As to the kind of experiment: Inhibition of [3H]PDBu binding to PKCbeta C1A domain. The method in brief: as §2
The subject of a further series is St-4. As to the kind of experiment: Growth inhibition of human St-4 cells after 48 hrs by sulforhodamine B assay. Type of series: functional. As to conditions: St-4, 48 h. The method in brief: as §1
For series [9], the target named is Protein kinase C theta type (Homo sapiens, UniProt Q04759). As to the kind of experiment: Inhibition of [3H]PDBu binding to PKCtheta C1B domain. The method in brief:
as §2

The test system of a further series is MDA-MB-231. Description: Growth inhibition of human MDA-MB-231 cells after 48 hrs by sulforhodamine B assay. Type of series: functional. The following applies: MDA-MB-231, 48 h. The method in brief:
as §1

Series [10] concerns the target Protein kinase C gamma type (Homo sapiens, UniProt P05129). Description: Inhibition of [3H]PDBu binding to PKCgamma C1A domain. An outline of the steps: as §2
The target of series [11] is Protein kinase C delta type (Homo sapiens, UniProt Q05655). Description: Inhibition of [3H]PDBu binding to PKCdelta C1B domain. The method in brief:
as §2

Series [12] has as its system Mus musculus. As to the kind of experiment: Tumor promoting activity in ICR mouse assessed as effect on DMBA-mediated skin carcinogenesis at 8.5 nmol administered 1 week after DMBA challenge twice weekly measured after 20 weeks by two-stage carcinogenesis test. Format: organism-based. As to conditions: in vivo, 3360 h. An outline of the steps:
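Two-stage skin carcinogenesis in ICR mice, with 10 mice per group. The back skin was initiated with a single 390 nmol DMBA dose, then treated with the test compound. The control group received DMBA plus 1.7 nmol TPA. Read-outs were percentage of tumor-bearing mice and papillomas per mouse, compared by Fisher's exact test and Welch's t-test (p < 0.05).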

Series [13] has as its system Mus musculus. Description: Tumor promoting activity in ICR mouse assessed as effect on DMBA-mediated skin carcinogenesis at 1.7 nmol administered 1 week after DMBA challenge twice weekly measured by two-stage carcinogenesis test. As to conditions: in vivo, 168 h. Format: organism-based. An outline of the steps: (§3)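 Two-stage mouse skin model in ICR mice, 10 per group. Back skin initiated with a single 390 nmol dose of DMBA, then promoted with 1.7 nmol of test compound; TPA served as control. Scored as tumor-bearing mice (%), compared by Fisher's exact test, and papillomas per mouse, compared by Welch's t-test; p < 0.05.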

Series [14] relates to Mus musculus. As to the kind of experiment: Tumor promoting activity in ICR mouse assessed as effect on DMBA-mediated skin carcinogenesis at 1.7 nmol administered 1 week after DMBA challenge twice weekly measured after 11 weeks by two-stage carcinogenesis test. The following applies: in vivo, 1848 h. Type of series: organism-based. An outline of the steps:
as §3

In series [15] the test system is Mus musculus. As to the kind of experiment: Tumor promoting activity in DMBA treated ICR mouse assessed as number of papillomas at 1.7 nmol administered 1 week after DMBA challenge twice weekly measured after 20 weeks by two-stage carcinogenesis test. Format: organism-based. As to conditions: in vivo, 3360 h. The method in brief: as §3
Series [16] relates to Mus musculus. Description: Tumor promoting activity in ICR mouse assessed as effect on DMBA-mediated skin carcinogenesis at 1.7 nmol administered 1 week after DMBA challenge twice weekly measured after 6 weeks by two-stage carcinogenesis test. Format: organism-based. As to conditions: in vivo, 1008 h. An outline of the steps: as §3

Bounds are passed on as bounds.

Chain of Protein kinase C delta type (Q05655 whole entry, the tested form may be a part): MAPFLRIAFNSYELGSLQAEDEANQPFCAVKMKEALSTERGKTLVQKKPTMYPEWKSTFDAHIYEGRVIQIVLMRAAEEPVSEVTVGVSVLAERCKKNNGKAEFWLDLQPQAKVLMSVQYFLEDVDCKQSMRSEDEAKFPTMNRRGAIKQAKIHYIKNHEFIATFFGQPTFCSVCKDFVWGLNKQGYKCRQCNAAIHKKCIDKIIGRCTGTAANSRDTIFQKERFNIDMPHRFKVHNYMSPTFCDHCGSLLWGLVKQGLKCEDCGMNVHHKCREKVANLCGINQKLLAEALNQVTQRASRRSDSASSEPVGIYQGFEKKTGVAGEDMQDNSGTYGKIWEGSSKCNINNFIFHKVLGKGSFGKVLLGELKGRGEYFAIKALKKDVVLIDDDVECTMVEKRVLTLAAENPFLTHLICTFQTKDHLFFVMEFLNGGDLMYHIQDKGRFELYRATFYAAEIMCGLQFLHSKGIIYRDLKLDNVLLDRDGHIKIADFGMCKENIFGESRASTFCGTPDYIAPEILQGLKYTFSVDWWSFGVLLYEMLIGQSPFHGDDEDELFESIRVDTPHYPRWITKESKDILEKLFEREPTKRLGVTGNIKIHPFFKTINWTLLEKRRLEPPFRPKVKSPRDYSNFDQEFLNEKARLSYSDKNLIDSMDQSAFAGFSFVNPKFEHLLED
Chain of Protein kinase C eta type (P24723 whole entry, the tested form may be a part): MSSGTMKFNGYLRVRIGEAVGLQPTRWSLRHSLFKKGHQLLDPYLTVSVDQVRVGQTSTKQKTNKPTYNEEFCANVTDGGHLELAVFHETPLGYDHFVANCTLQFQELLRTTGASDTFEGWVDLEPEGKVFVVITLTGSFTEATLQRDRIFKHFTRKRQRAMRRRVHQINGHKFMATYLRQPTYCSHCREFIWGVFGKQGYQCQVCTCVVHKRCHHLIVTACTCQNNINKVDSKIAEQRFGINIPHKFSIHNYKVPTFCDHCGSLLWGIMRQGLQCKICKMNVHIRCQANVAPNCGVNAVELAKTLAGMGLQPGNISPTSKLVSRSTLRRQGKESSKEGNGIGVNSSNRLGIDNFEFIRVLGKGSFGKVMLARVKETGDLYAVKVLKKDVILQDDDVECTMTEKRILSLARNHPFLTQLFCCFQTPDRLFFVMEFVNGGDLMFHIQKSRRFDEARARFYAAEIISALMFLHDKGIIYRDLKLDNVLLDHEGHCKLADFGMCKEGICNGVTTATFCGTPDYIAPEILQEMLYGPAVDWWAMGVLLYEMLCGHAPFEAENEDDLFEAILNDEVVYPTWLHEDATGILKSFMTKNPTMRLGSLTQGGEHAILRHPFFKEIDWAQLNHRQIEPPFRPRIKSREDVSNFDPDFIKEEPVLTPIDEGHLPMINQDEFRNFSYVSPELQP
Chain of Protein kinase C beta type (P05771 whole entry, the tested form may be a part): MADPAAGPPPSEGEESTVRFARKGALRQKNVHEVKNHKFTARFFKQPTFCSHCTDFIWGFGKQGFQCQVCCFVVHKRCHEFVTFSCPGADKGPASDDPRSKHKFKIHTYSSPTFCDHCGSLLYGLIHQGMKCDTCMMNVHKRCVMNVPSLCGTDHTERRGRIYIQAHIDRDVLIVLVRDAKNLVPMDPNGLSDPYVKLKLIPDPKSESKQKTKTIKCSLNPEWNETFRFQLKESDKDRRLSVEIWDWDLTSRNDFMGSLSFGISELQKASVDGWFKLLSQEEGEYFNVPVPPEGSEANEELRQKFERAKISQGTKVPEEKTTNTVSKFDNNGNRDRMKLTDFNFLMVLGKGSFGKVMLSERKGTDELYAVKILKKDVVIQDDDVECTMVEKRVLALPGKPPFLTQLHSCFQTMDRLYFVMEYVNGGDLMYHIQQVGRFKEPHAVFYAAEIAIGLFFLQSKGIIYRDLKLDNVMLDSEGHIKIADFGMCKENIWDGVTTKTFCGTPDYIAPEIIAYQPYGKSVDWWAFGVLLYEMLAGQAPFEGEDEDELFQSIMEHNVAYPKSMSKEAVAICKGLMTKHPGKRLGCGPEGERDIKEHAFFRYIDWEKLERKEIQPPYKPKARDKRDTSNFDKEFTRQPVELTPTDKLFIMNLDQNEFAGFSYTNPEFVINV
Chain of Protein kinase C theta type (Q04759 whole entry, the tested form may be a part): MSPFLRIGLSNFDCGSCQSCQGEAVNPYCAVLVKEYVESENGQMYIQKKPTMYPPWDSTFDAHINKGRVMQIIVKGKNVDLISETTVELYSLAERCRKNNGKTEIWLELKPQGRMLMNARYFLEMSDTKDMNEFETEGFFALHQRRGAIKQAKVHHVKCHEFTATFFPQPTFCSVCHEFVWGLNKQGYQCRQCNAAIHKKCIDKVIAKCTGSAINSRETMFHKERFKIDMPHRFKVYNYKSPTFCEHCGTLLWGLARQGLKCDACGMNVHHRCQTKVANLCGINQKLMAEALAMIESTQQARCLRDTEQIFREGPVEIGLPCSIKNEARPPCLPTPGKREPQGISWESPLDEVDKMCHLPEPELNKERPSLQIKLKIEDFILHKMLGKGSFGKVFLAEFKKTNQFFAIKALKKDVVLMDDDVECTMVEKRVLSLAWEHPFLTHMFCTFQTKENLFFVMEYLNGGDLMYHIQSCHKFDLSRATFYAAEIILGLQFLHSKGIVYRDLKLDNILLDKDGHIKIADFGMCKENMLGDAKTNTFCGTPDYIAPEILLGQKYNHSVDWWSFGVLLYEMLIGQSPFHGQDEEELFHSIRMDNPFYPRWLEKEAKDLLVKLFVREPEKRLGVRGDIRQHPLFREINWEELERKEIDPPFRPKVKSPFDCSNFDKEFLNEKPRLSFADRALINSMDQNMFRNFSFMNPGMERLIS

Usually logP stands for a log measure of how a compound divides between an organic and an aqueous phase. Lower therefore signals lower lipophilicity. In the case of `CC1(C)CC[C@@H]2CC(=O)O[C@@H](CO)CC(=O)O[C@@H]3C[C@@H](CCCCc4cccc(O)c4)O[C@@]1(C3)O2`, the Activity result with Raji [1] was “Toxic”. This molecule showed a logP in series [2] of 3.3.

Usually GI50 stands for the concentration that inhibits growth by half. In general, Ki refers to the equilibrium dissociation constant of an inhibitor or competing ligand from its target. Read a high Ki as weaker binding. Turning to `C[C@@H]1CC(C)(C)[C@@]23C[C@@H](C[C@@H](CCCCc4cccc(O)c4)O2)OC(=O)C[C@H](CO)OC(=O)C[C@@H]1O3`, the concentration for 50% growth inhibition (GI50) in the series with SNB-78 was 17.4 µM; with HCC 2998, 4.07 µM; in [3] it was 0.275 µM; with A549, 7.41 µM; in the series with LOX IMVI it was 4.17 µM; in the series on NCI-H460, 1.26 µM. The concentration for 50% growth inhibition (GI50) in the series on St-4 was 6.03 µM; in the series on MDA-MB-231, 1.55 µM. Also, the inhibition constant (Ki) was found to be 0.017 µM in series [4]; 0.0059 µM in series [5]; 0.015 µM in [6]; 0.015 µM in series [8]; 0.0029 µM in series [9]; 0.012 µM in series [10]. The molecule further displayed a Ki in series [11] of 0.0033 µM. In addition, in the series on Raji [7], the Activity is listed as less than 10%. In series [2], the log partition coefficient (logP) was found to be 3.7.

As to `C[C@H]1[C@@H]2C[C@@]3(O[C@H](CCC3(C)C)CC(=O)O[C@@H](CO)CC(=O)O2)O[C@@H]1CCCCc1cccc(O)c1`, the GI50 was 0.891 µM in the series on SNB-78; 0.339 µM in the series on HCC 2998; 0.0331 µM in series [3]; 0.977 µM in the series on A549; 0.617 µM with LOX IMVI; 0.0851 µM in the series with NCI-H460. The values for the GI50 in the series on St-4 and in the series with MDA-MB-231 were 0.575 µM and 0.126 µM, respectively. The Ki in series [4] was found to be 0.002 µM; in series [5], 0.00045 µM; in [6], 0.0047 µM; in [8] it was 0.012 µM; in [9], 0.00054 µM; in series [10], 0.0055 µM. Also, the Ki in [11] is 0.00046 µM. Besides, the values for the Activity with Raji [7] and with Mus musculus [12] were less than 10% and “Non-toxic”, respectively. In [2], the logP is 3.6.

For `CO[C@@H](CC[C@H](C)[C@H]1O[C@@]23C[C@H](OC(=O)C[C@H]([C@@H](C)O)OC(=O)C[C@](O)(O2)[C@H](C)CC3(C)C)[C@@H]1C)c1cccc(O)c1` [DEBROMOAPLYSIATOXIN], the GI50 in the series with SNB-78 is 15.8 µM; in the series with HCC 2998 it was 0.813 µM; in series [3], 0.339 µM; in the series on A549, 1.15 µM; in the series on LOX IMVI, 2.04 µM; with NCI-H460 it was 0.347 µM. For the same molecule, the results for the concentration for 50% growth inhibition (GI50) in the series on St-4 and in the series with MDA-MB-231 were 0.363 µM and 0.933 µM, respectively. In addition, the Ki in series [4] was determined as 0.00063 µM; in series [5], 0.00011 µM; in series [6], 0.00026 µM; in series [8] it was 0.00017 µM; in [9], 0.00011 µM; in series [10] it was 0.00038 µM. This molecule also returned an inhibition constant Ki in [11] of 0.0002 µM. In addition, the Activity entry with Raji [7] and with Mus musculus [13] was “Toxic” in each case. Besides, the lipophilicity (logP) in [2] is 4.4.

On to `CCCCCCCCCCCCCC(=O)O[C@@H]1[C@@H](C)[C@@]2(O)[C@@H](C=C(CO)C[C@]3(O)C(=O)C(C)=C[C@@H]23)[C@@H]2C(C)(C)[C@]12OC(C)=O` [PHORBOL MYRISTATE ACETATE], for which the Activity is on record as 100% in the series on Mus musculus [14], “Toxic” in the series on Raji [7], “Toxic” in the series with Mus musculus [15] and “Toxic” in the series on Mus musculus [16].

These data come from ChEMBL document CHEMBL2146455, “Structure-activity studies on the spiroketal moiety of a simplified analogue of debromoaplysiatoxin with antiproliferative activity” (J Med Chem, 2012).
